71 compounds from ChEMBL document CHEMBL4513216, “Probing the Open Global Health Chemical Diversity Library for Multistage-Active Starting Points for Next-Generation Antimalarials” (ACS Infect Dis, 2020) can be followed below.

The nature of this series: Toxicity liver stage against HepG2, at 10uM. The format is cell-based. Set-up: test concentration 10 uM, cell line HepG2-A16-CD81EGFP. The conditions noted are these: human, HepG2-A16-CD81EGFP cells; read-out: INHIBITION
In outline: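 Uninfected HepG2-A16-CD81EGFP cells, 3 × 10^3 per well, 1536-well, plated on prespotted compound at 10 μM final, parasite-free screening media added to match infected plates; puromycin 10 μM positive, DMSO 0.5% negative; run in parallel with 48 h PbLuc assay at 37 °C, 5% CO2; viability by CellTiter-Glo luminescence, normalized to controls.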

With `COc1ccc(C(=O)CCC(=O)NCc2c(C)noc2C)cc1F`, the cytotoxicity at 10 µM stood at 2.43%. On to `Cc1ccc(C#N)c(N2CCC(c3nccn3Cc3cscn3)CC2)n1`, for which the cytotoxicity at 10 µM was -6.96%. The figure for `CCN(CC)S(=O)(=O)N1CCCC1c1cccc(Nc2ncc(C)s2)n1` (stereo unspecified) is -39.3%; for `CC(C)OCCCNC(=O)CN1CCC(N2CCN(C)C2=O)CC1` it is -6.82%.

Turning to `CC(C)(C)c1n[nH]c(C2CN(C(=O)c3cc(C4CC4)on3)CCO2)n1` (stereo unspecified), the cytotoxicity at 10 µM is -15.8%. The figure for `O=S(=O)(N1CCCC1)N1CC[C@H](c2ccccc2)[C@H]2NCCCC[C@H]21` is -25.1%.

For the compound `Cc1nc(COCC2CN(C(=O)N(C)C)Cc3nccn3C2)cs1` (stereo unspecified), the cytotoxicity at 10 µM worked out at 4.48%. `COCCN(CCOC)c1nc2c(s1)c(C)nn2C`: the cytotoxicity at 10 µM was -40.5%. The figure for `CC(=O)NCc1cccc(-n2ccnc2-c2cccc(C(=O)O)c2)c1` is -2.29%; for `CN(Cc1ccco1)C(=O)CN1CCCC1Cn1cncn1` (stereo unspecified) it is -24.1%; for `CCNC(=O)NC(=O)CNC1(c2noc(C)n2)CCCCC1` it is -1.3%. The figure for `CCS(=O)(=O)N1CCC(c2nccn2Cc2ccncc2)CC1` is -4%; for `Cc1ccc(C(=O)OC(C)Cn2cccn2)c(=O)[nH]1` (stereo unspecified) it is 3.35%. The figure for `O=C(CCc1ccccn1)NC1CCN(c2cccc(Cl)c2)C1` (stereo unspecified) is 17.1%. Consider `c1cncc(CN2CCCC3(COCCN(c4cnccn4)C3)C2)c1` (stereo unspecified), for which the cytotoxicity at 10 µM is -0.0653%. On to `Cc1cnc(CN(C)Cc2cccc(OC(F)(F)F)c2)cn1`, for which the cytotoxicity at 10 µM stood at 2.4%.

As for `CCCC(C)NCc1cnc(-c2cccc(C)c2)nc1` (stereo unspecified), the cytotoxicity at 10 µM is -11.7%. In the case of `Cc1nc2c(N(C)Cc3ccnn3C)nc(N)nc2n1C`, the cytotoxicity at 10 µM was -7.42%.

Take `Cc1cccnc1NC(=O)C(C)Cn1nc(C(F)(F)F)cc1C` (stereo unspecified): the cytotoxicity at 10 µM came out at 5.89%. As for `CSc1ccc(-c2nc(CN3CCC(NC(C)=O)C3)c(C)o2)cc1` (stereo unspecified), the cytotoxicity at 10 µM amounted to 1.24%. The figure for `COCCCN1CC2(CCC1=O)CCN(Cc1cc(C(C)C)no1)CC2` is -2.1%; for `CCOC(=O)N1CCC(Oc2ccc(C(F)(F)F)cn2)CC1` it is 7.5%. The figure for `CNS(=O)(=O)c1ccc(CNC(=O)NCC2CCC2)cc1` is 6.26%.

Regarding `Cc1cccc(CN2CCC(n3cc(CCO)nn3)CC2)c1C`, the cytotoxicity at 10 µM is 0.636%. The figure for `COc1ccc(CNCc2cn(C)nc2C)cc1` is -1.42%; for `Cc1nc(O)cc(C2CCN(C(=O)CN(C)c3ccccc3)CC2)n1` it is 8.92%; for `CC(=O)NCc1cc2n(n1)CCN(Cc1cc(-c3ccccc3)no1)C2` it is 7.12%. The figure for `Cc1nc(CN2CCCN(CC(=O)Nc3ccncc3)CC2)no1` is -7.03%; for `Cc1ccc(CN(CCN(C)C)Cc2ncc[nH]2)s1` it is -10.5%. The figure for `COc1ccc(Cl)cc1CN(C)C(=O)CN1C(=O)OC[C@@H]1C(C)C` is -4.29%. With `CC1CC(=O)c2cnc3nc(N4CCOCC4)[nH]c(=O)c3c2C1` (stereo unspecified), the cytotoxicity at 10 µM was determined as 5.31%. As for `Cc1ccc(CC(=O)N2CCC(c3nnc4n3CCC4)CC2)cc1`, the cytotoxicity at 10 µM was found to be 4.78%. The figure for `CC1CN(c2ccccc2Cl)C(=O)CN1C(=O)c1c[nH]c(=O)c(Cl)c1` (stereo unspecified) is 0.345%; for `COCCn1cncc1-c1nc2c([nH]1)CC(C)(C)CNC2=O` it is 8.42%. The figure for `Cc1noc(C)c1-c1ccc(C2CCCN2C(=O)c2cnn(C)c2)nc1` (stereo unspecified) is -16.7%. The figure for `O=C1CC(C(=O)Nc2nnc(-c3ccccn3)[nH]2)c2ccccc2N1` (stereo unspecified) is 7.92%. For the compound `CCN(CCC(F)(F)F)C(=O)Nc1cccc(N2CCOCC2)c1`, the cytotoxicity at 10 µM is -8.02%.

As for `COc1cc(CNC(=O)Nc2nncs2)ccc1O`, the cytotoxicity at 10 µM is -6.29%. The figure for `COc1cc2cc3c(nc2cc1OC)OCCN(Cc1ccco1)C3` is -0.116%; for `CC(C)N1CCC(Cc2cncc(-c3ccccc3C(=O)O)n2)CC1` it is 0.822%; for `Cn1cc(C2CCCN2C(=O)Cn2ccc3ccccc32)cn1` (stereo unspecified) it is 5.08%.

With `CCCc1nc(CN2CCCCC2Cn2cncn2)cs1` (stereo unspecified), the cytotoxicity at 10 µM is -5.61%. Turning to `CC(C)N1CCC(Cc2cncc(-c3cccc(C(=O)O)c3)n2)CC1`, the cytotoxicity at 10 µM was -20.8%. Take `CCOc1cc(CN(C)CCOC)ccc1OC(F)F`: the cytotoxicity at 10 µM is -13.7%. The figure for `Cc1nc(N2CCN(C(=O)c3ccncc3)CC2)c2c(n1)c(C)nn2C` is 10.3%; for `CC(C)CN1C[C@H]2N(c3ncccn3)CCC[C@@]2(C(=O)NCC2CC2)C1` it is -94.6%. Take `Nc1ccnc(N2C[C@H]3CC[C@@H](C2)N(CC2CCC2)C3=O)n1`: the cytotoxicity at 10 µM is -0.253%. The figure for `Cc1ccc(NC2CCN(C(=O)c3cccc4c3ccn4C)CC2)nn1` is -17.3%; for `CNc1nc(CNC(=O)Nc2cccc(OC)c2)cs1` it is -3.28%; for `CC(C)CN1CCC(NC(=O)c2ccc(Cl)cc2Cl)CC1` it is -8.33%.

For the compound `O=C(NCc1cc[nH]n1)NCC(c1ccco1)N1CCCC1` (stereo unspecified), the cytotoxicity at 10 µM worked out at 13.6%.

On to `CC1c2ccc(F)cc2CCN1C(=O)c1[nH]c(=O)[nH]c(=O)c1N` (stereo unspecified), for which the cytotoxicity at 10 µM was -5.22%. As to `OC1(CNCCN2CCCc3ccccc32)CCNC1` (stereo unspecified), the cytotoxicity at 10 µM is 7.03%. The figure for `CC(C)CS(=O)(=O)CCNc1ncccn1` is -2.43%; for `C=C(C)Cn1nnc(C2(NC(=O)c3ccccc3)CCCC2)n1` it is 7.09%.

Regarding `O=C1CC2(CCCNC2)C(=O)N1Cc1cccc(F)c1` (stereo unspecified), the cytotoxicity at 10 µM amounted to 3.56%. For `CC(C)C(=O)N1CCN(S(=O)(=O)C2CC2)CC2(CC(=O)N(C)C2)C1` (stereo unspecified), the cytotoxicity at 10 µM amounted to 8.4%.

In the case of `O=C(c1cccs1)N1CCOCC2(C1)CN(c1ccccc1)C(=O)CO2` (stereo unspecified), the cytotoxicity at 10 µM is -0.756%.

Regarding `COc1ccc(CN2CCC3(CC2)CCN(c2ncccn2)CC3)cc1`, the cytotoxicity at 10 µM is -1.08%. The figure for `CC(C)n1cnnc1CNC(=O)CCCOc1ccccc1Cl` is -3.51%; for `COc1cccc(OC)c1C(C(=O)O)N(C)Cc1c(C)n[nH]c1C` (stereo unspecified) it is 2.14%. The figure for `CCOc1ccc(NC(=O)NC2CCc3nc(C)nn3C2)cc1Cl` (stereo unspecified) is -3.81%. The figure for `CNC(=O)c1cccc(NC(=O)NCc2ccc(SC)cc2)c1C` is -4.44%; for `Cc1ccc(C(=O)N2CCCC(NC(=O)C(C)C)C2)c(O)c1` (stereo unspecified) it is -7.84%. Take `Cc1nn(C)c(Cl)c1C1CCCN1C(=O)c1cc(C2CC2)on1` (stereo unspecified): the cytotoxicity at 10 µM was -13.3%. The figure for `COCc1c(Br)cccc1NC(=O)N(C)CCO` is -9.95%; for `O=C(Nc1cnccn1)[C@H]1CC[C@@H]2[C@@H](CCN2Cc2ccoc2)O1` it is 8.86%. As for `OC1(CNCc2ccc(F)c(C(F)(F)F)c2)CCOC1` (stereo unspecified), the cytotoxicity at 10 µM turned out to be 9.21%. The figure for `C[C@H](NC(=O)N1CCC(Cc2ccccc2)CC1)C(=O)O` is -1.65%. The figure for `Cc1ccc(CN2C[C@@H]3[C@@H](C(=O)NCC(C)C)CCS(=O)(=O)[C@@H]3C2)cc1` is 0.793%; for `CC(C)c1sc(Br)nc1C(=O)NCc1ccco1` it is -2.89%.
